Measured values pooled from the literature.
Lines come from different studies, so protocols differ. Values after ≈ are worked out from the molar mass of the structure shown.

| Structure (SMILES) | organism | assay | test system | conditions | measurement | value |
| --- | --- | --- | --- | --- | --- | --- |
| CC(O)CSc1nnc(-c2cc3c(ccc4ccccc43)o2)n1-c1ccccc1 (centres unmarked) | Escherichia coli | microbial growth, disc diffusion | – | 25 µg/disc | inhibition zone | 15.7 mm |
| C[C@@H](O)[C@H]1C(=O)N2C(C(=O)O)=C(SCCN=CN)C[C@H]12 | Escherichia coli | microbial growth, disc diffusion | – | 2000 µg/mL, 24 h | inhibition zone | 18.5 mm |
| O=C(O)c1cn(C2CC2)c2cc(N3CCNCC3)c(F)cc2c1=O | Escherichia coli | microbial growth, disc diffusion | – | 100 µg/mL, 24 h | inhibition zone | 25 mm |
| CO/N=C(\C(=O)N[C@@H]1C(=O)N2C(C(=O)O)=C(COC(C)=O)CS[C@H]12)c1csc(N)n1 | Escherichia coli | microbial growth, broth dilution | – | clinical isolate | MIC90 | 64 µg/mL (≈ 141 µM) |
| CO/N=C(\C(=O)N[C@@H]1C(=O)N2C(C(=O)O)=C(CSC(=O)c3ccco3)CS[C@H]12)c1csc(N)n1 | Staphylococcus aureus | microbial killing | CVCC546 | 18 h | MBC | 2 µg/mL |
| CC(C)(O/N=C(\C(=O)N[C@@H]1C(=O)N2C(C(=O)[O-])=C(C[n+]3ccccc3)CS[C@H]12)c1csc(N)n1)C(=O)O | Escherichia coli | microbial growth, disc diffusion | – | 2000 µg/mL, 24 h | inhibition zone | 5 mm |
| CC(O)CSc1nnc(-c2cc3ccccc3o2)n1-c1ccccc1 (centres unmarked) | Staphylococcus aureus | microbial growth, disc diffusion | – | 25 µg/disc | inhibition zone | 11.3 mm |
| CC1(C)S[C@@H]2[C@H](NC(=O)[C@H](N)c3ccc(O)cc3)C(=O)N2[C@H]1C(=O)O | Escherichia coli | microbial growth, disc diffusion | – | 100 µg/mL, 24 h | inhibition zone | 20 mm |
